Screening data as filed in PubChem.
Scp1 inh: inhibitors of human Scp-1 phosphatase. Q9GZU7. Recombinant Scp1, phosphopeptide, malachite green phosphate absorbance. inhibition, % at 20 µM. hit rate 0.88% among 340,000;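 active = inhibition above about 50% at 20 µM, limit read from the data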;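 also: plate controls were DMSO wells with enzyme for no effect and wells lacking enzyme for full effect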
Target sequence (Q9GZU7 76-261 limits assumed): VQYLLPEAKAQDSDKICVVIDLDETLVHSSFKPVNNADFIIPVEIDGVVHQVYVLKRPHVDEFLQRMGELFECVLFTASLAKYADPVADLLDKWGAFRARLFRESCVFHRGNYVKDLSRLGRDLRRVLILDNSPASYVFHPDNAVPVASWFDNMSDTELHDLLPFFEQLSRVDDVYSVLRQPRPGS
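Times: enzyme reaction 45 min at room temperature, colour 5 min, stabilisation 30 min. Material: SCP-1 catalytic fragment, aa 76-261. Medium: Acidic Tris acetate buffer with magnesium and detergent. Signal: colorimetric free-phosphate detection, absorbance 630 nm. Read-out basis: % inhibition of SCP-1 phosphate liberation. Reagent: Phosphorylated 17-residue peptide substrate.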
STEP inh: inhibitors of human striatal-enriched phosphatase STEP. P54829. recombinant STEP, OMFP fluorogenic substrate, fluorescence. inhibition, % at 20 µM. hit rate 0.25% among 360,000;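 active = inhibition at 20 µM, scaled per plate between control wells, above about 37%, limit read from the data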;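 also: 0% = DMSO with enzyme and substrate and 100% = substrate only without enzyme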
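System: isolated STEP enzyme; schedule: 20 min enzyme reaction at room temperature, protected from light; medium: Bis-Tris buffer pH 6.0, 2.5 mM DTT, 0.005% Tween 20; signal: fluorescence, 480/540 nm; dosing: single compound dose of 20 µM, 1% DMSO final; also added: OMFP substrate, 25 µM final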
SUMO1 PPI mod: modulators of human SUMO1-mediated protein-protein interactions | SUMO1 binding to a labelled peptide, TR-FRET, 1 h | inhibition, % at 20 µM | hit rate 0.33% among 360,000; in the data active = inhibition above about 37%
Target sequence (P63165 whole entry, looked up): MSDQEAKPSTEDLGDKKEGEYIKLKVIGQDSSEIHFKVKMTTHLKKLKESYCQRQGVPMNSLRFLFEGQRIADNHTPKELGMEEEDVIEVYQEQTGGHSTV
DNMT1 block: DNMT1 (human) enzyme inhibition. P26358. DNMT1 molecular beacon, Hinp1I cleavage, fluorescence. inhibition (reported as % activation of signal), % at 10 µM. hit rate 0.83% among 360,000. AID 588458; in the data active = inhibition above about 50%
LMPTP block: LMPTP (human) inhibition | P24666 | recombinant LMPTP-A, OMFP fluorogenic substrate, fluorescence intensity | inhibition, % at 20 µM | hit rate 0.22% among 360,000;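 active = compounds that cut the enzyme signal by at least half of the control window in the single-dose screen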;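 also: plate controls were DMSO wells with enzyme plus substrate for no effect and substrate without enzyme for full effect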
Target sequence (P24666 whole entry, looked up): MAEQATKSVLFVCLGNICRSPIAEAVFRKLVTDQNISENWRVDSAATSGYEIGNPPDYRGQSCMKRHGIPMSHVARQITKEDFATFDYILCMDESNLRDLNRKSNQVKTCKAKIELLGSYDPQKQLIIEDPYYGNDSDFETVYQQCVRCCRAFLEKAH
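material = LMPTP-A | quantity = 0.625 nM enzyme | reagent = OMFP substrate, 400 µM final | buffer or medium = Bis-Tris pH 6.0, DTT, detergent | detection = endpoint fluorescence intensity from OMFP dephosphorylation | dosing = single 20 µM dose | read-out basis = % inhibition relative to no-enzyme and uninhibited control wells | control set = no-enzyme and uninhibited controls | timing = 50 min at room temperature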
GRK2 aptamer HTS: inhibitors of human GRK2 displacing RNA aptamer; P25098; bead flow cytometry, FAM-aptamer displacement from GRK2; inhibition of aptamer binding, % at 10 µM; hit rate 0.59% among 330,000; AID 488847;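 active = inhibition of aptamer binding above 40%, roughly 3 SD of noise, on plates passing a quality check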;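 also: median bead fluorescence of bound FAM aptamer so fluorescent compounds give negative values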
An asterisk follows results filed as active. Shown are actives, neighbours in structure and some others; about 2.2% of the full set was active somewhere.

What do the screens show for `Cc1ccc(NC(=O)CCn2c(=O)[nH]c3ccsc3c2=O)cc1`?
Scp1 inh: -5; STEP inh: -3; SUMO1 PPI mod: -2; DNMT1 block: 1; LMPTP block: 0; GRK2 aptamer HTS: 0

What do the screens show for `Cc1cc(-c2csc(NC(=O)c3ccc(=O)[nH]c3)n2)c(C)n1Cc1ccco1`?
Scp1 inh: -9; STEP inh: 11; SUMO1 PPI mod: 78*; DNMT1 block: 74*; LMPTP block: 63*; GRK2 aptamer HTS: 1

How did CN(C)c1ccc(C=c2c3ccccc3n3c2cc(-c2ccc(Cl)cc2)[n+]3C)cc1 do in these assays?
Scp1 inh: 7; STEP inh: 4; SUMO1 PPI mod: -112; DNMT1 block: 35; LMPTP block: 52*

How did N#C/C(=C/c1ccc(-c2cc([N+](=O)[O-])ccc2Cl)o1)C(N)=O do in these assays?
Scp1 inh: 45; STEP inh: 8; SUMO1 PPI mod: 39*; DNMT1 block: 39; LMPTP block: 34; GRK2 aptamer HTS: 1

What do the screens show for `Cc1ccc(C(=O)NCc2ccco2)cc1`?
Scp1 inh: 0; STEP inh: 7; SUMO1 PPI mod: 1; DNMT1 block: 1; LMPTP block: 0; GRK2 aptamer HTS: 2

Results for COc1ccc(CNC2CC(C)N(C)CC2C)cc1OC (stereo unspecified) ?
Scp1 inh: -2; STEP inh: -3; SUMO1 PPI mod: 20; DNMT1 block: 1; LMPTP block: 53*; GRK2 aptamer HTS: 0

How did COC(=O)[C@@]1(Cc2ccc(F)cc2)[C@H]2c3cc(C(=O)N(C)C)n(CCc4c[nH]c5ccc(O)cc45)c3C[C@H]2CN1C(=O)c1ccccc1 do in these assays?
SUMO1 PPI mod: 7; LMPTP block: 3

How did Cc1ccccc1CCNC(=O)Cn1nc(C)c2c(C)n(-c3ccccc3)nc2c1=O do in these assays?
Scp1 inh: -7; STEP inh: -1; SUMO1 PPI mod: 3; DNMT1 block: 2; LMPTP block: 6; GRK2 aptamer HTS: 1

Results for Cc1cc(-c2ccc(N=Nc3c(S(=O)(=O)O)cc4cc(S(=O)(=O)O)cc(N)c4c3O)c(C)c2)ccc1N=Nc1c(S(=O)(=O)O)cc2cc(S(=O)(=O)O)cc(N)c2c1O ?
GRK2 aptamer HTS: 98*

How did CCOC(=O)N1CCN(CC(=O)Nc2nccs2)CC1 do in these assays?
STEP inh: -3; SUMO1 PPI mod: 1; DNMT1 block: 1; LMPTP block: -1

Results for COc1ccc(OC)c(CN2CCN(C(=O)c3cccc(S(=O)(=O)N(C)c4ccccc4)c3)CC2)c1 ?
STEP inh: 1; SUMO1 PPI mod: -5; DNMT1 block: -3; LMPTP block: 1

Results for O=c1ccc2cc3c([nH]c4ccc(Br)cc43)oc-2c1O ?
STEP inh: 1; SUMO1 PPI mod: 22; DNMT1 block: 7; LMPTP block: 52*; GRK2 aptamer HTS: 5

Results for O=c1[nH][nH]c2c1[C@H](c1ccc(Cl)cc1)O[C@H](C1CCCCC1)C2 ?
SUMO1 PPI mod: 4; LMPTP block: -1

What do the screens show for `Cc1cc2c(n1-c1ccc(C(=O)O)cc1)CCCCC2`?
GRK2 aptamer HTS: 68*

Results for O=C1N=c2ccccc2=C1c1sc(Nc2ccc(O)cc2)nc1O ?
Scp1 inh: 80*; STEP inh: 42*; SUMO1 PPI mod: 4; DNMT1 block: -1; LMPTP block: 76*

How did Nc1nonc1-c1nc2ccccc2n1CC(=O)N/N=C/c1ccc(-c2cccc(C(=O)O)c2)o1 do in these assays?
Scp1 inh: 72*; STEP inh: 14; SUMO1 PPI mod: 22; DNMT1 block: 27; LMPTP block: 7

How did CC1=NN(c2ccccc2)C(=O)/C1=C/C=C/C=C/N(C)C do in these assays?
Scp1 inh: -5; STEP inh: 17; SUMO1 PPI mod: -122; DNMT1 block: -1; LMPTP block: 33; GRK2 aptamer HTS: 8

How did CCOC(=O)c1sc(NC(=O)c2cc(-c3ccc(C)cc3)nc3ccccc23)c(C#N)c1C do in these assays?
Scp1 inh: -11; STEP inh: 10; SUMO1 PPI mod: 4; DNMT1 block: -23; LMPTP block: 2; GRK2 aptamer HTS: 0

What do the screens show for `COc1ccc(Cl)cc1NC(=O)NCCCl`?
Scp1 inh: -20; STEP inh: -1; SUMO1 PPI mod: -3; DNMT1 block: 1; LMPTP block: -1; GRK2 aptamer HTS: 0

Results for Nc1nc(N)c2c(ccc3c2ccn3Cc2cccc([N+](=O)[O-])c2)n1 ?
STEP inh: 8; SUMO1 PPI mod: 10; DNMT1 block: -10; LMPTP block: 69*

Results for O=C1NC[C@@H](CCCCN2C[C@H](Cc3ccc(O)cc3)N(CCc3ccc(O)cc3)C(=O)C2=O)N(CCc2ccc(O)cc2)C1=O ?
SUMO1 PPI mod: 44*; LMPTP block: 33

How did COc1ccc2c3c(cccc13)C(=O)N(O)C2=O do in these assays?
Scp1 inh: 30; STEP inh: 0; SUMO1 PPI mod: 3; DNMT1 block: 3; LMPTP block: 0; GRK2 aptamer HTS: 4

How did COC(=O)[C@]1(C)N[C@H](CN(C)C(=O)C2CCCCC2)[C@@H]2C(=O)N(C)C(=O)[C@@H]21 do in these assays?
Scp1 inh: 7; STEP inh: -3; SUMO1 PPI mod: 7; DNMT1 block: 6; LMPTP block: 0; GRK2 aptamer HTS: 6

How did C[C@@H](CN1C(=O)C(=O)NC[C@@H]1Cc1ccc(O)cc1)NC(=O)Cc1ccccc1 do in these assays?
Scp1 inh: -3; STEP inh: 14; SUMO1 PPI mod: 42*; DNMT1 block: -4; LMPTP block: 3; GRK2 aptamer HTS: 0

Results for Cn1c(=O)c2c(-c3ccccc3)n(-c3ccc(N)cc3)cc2n(C)c1=O ?
STEP inh: 3; SUMO1 PPI mod: 42*; DNMT1 block: 40; LMPTP block: 13

Results for COc1ccc(Cl)cc1C=CC=Nc1ccccc1O ?
Scp1 inh: 2; STEP inh: 0; SUMO1 PPI mod: 32; DNMT1 block: -32; LMPTP block: 2

What do the screens show for `O=C(N/N=C/c1ccc(-c2cccc([N+](=O)[O-])c2)o1)c1cccs1`?
Scp1 inh: -9; STEP inh: 1; SUMO1 PPI mod: 6; DNMT1 block: 1; LMPTP block: 3; GRK2 aptamer HTS: 0
